# Only some compounds are listed: those with a hit (about 1.5% of all), similar ones and a draw of the others.
# T cell HTS – T cell immune modulators affecting CD8 T cell-vesicle binding; response (vesicle binding), % at 7 µM; 2C CD8+ T cell-vesicle binding, flow cytometry; stronger effect = lower value; hit rate 0.068% among 330,000;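 active = response, share of CD8 T cells binding vesicles, and their 90th percentile fluorescence all below set limits, cut at about 80% in these data, passing the limit was not always enough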;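 also: values below 100% mean blocked vesicle binding to the CD8+ T cells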
#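 Read-out – percent CD8+ FL2 mean versus row control · System – murine 2C transgenic CD8+ T lymphocytes · Times – 1.5 h cell–vesicle binding at 37 °C, then 20 min icy labelling · Control set – naked vesicles low, QL9 vesicles with vehicle high · Detection – cytometric PE anti-B7-1 and Alexa647 anti-CD8 signals after 1% paraformaldehyde fixation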
# VLA-4 inh – inhibition in a human VLA-4 binding assay. P13612. VLA-4 expressing cells, ligand binding flow cytometry. inhibition, % (about 7 µM as worked out from the volumes in the protocol). hit rate 0.2% among 330,000. AID 2557; in the data active = inhibition above about 50%
# Target sequence (P13612 whole entry, looked up): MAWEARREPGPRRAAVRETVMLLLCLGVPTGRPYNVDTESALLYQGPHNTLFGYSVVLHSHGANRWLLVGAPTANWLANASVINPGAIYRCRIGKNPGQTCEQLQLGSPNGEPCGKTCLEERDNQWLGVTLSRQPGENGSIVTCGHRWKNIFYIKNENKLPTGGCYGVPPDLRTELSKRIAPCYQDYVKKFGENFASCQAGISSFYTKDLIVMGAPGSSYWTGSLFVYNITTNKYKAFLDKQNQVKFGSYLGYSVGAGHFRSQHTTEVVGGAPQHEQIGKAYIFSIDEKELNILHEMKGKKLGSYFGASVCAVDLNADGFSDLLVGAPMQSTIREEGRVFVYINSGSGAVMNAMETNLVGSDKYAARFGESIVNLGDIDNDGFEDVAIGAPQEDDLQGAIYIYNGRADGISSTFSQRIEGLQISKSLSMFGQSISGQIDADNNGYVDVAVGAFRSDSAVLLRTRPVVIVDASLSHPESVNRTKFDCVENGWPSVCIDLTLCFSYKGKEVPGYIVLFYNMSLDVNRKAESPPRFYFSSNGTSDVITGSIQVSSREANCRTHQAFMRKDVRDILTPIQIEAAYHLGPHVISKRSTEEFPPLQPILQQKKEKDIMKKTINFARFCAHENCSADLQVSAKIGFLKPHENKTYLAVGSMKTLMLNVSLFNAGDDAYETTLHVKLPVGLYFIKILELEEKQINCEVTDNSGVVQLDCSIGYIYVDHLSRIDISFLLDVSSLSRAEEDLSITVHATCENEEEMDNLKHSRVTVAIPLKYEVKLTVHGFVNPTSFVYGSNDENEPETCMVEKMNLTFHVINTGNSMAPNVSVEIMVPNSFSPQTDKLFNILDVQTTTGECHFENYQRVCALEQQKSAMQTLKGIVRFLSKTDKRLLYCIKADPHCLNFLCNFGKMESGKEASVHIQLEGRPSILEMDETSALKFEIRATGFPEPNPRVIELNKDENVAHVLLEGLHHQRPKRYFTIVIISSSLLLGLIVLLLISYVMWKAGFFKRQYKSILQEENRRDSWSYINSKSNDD
# CHT allo act – allosterically activates the human high affinity choline transporter; Q9GZV3; CHT-expressing cells, membrane potential dye, choline EC20; stronger effect = higher value; LV-AA mutant CHT in HEK293 cells; B-score at 10 µM; hit rate 0.49% among 310,000; AID 488977;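 active = initial fluorescence not abnormally high and integrated response B-score, plate-corrected, over 3 SD above library mean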
# CHT block – inhibitors of human choline transporter CHT; Q9GZV3; CHT-expressing cells, membrane potential dye, choline response; stronger effect = lower value; B-score at 10 µM; hit rate 0.86% among 310,000;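 active = B-score over 3 SD under the library average, and starting fluorescence ratio not unusually high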;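 also: choline stimulus applied at its EC90 after an EC20 pre-addition; B-score computed on integrated fluorescence ratio after choline addition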
# CHT inh conf – human CHT inhibition, confirmatory screen. shares compounds with CHT block. CHT-expressing cells, choline membrane potential dye; LV-to-AA substituted CHT, HEK293 cells. CHT activity remaining % of control (stronger effect = lower value), % at 10 µM. hit rate 70% among 2,400. AID 493221;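 active = choline transporter activity left, mean of duplicates at 10 µM, below buffer-only control mean minus 3 SD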;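 also: depolarization triggered by choline at its EC90 following an EC20 pre-addition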
# HEK293 MPD ctr – activity in parental HEK293 cells lacking CHT; membrane potential ratio readout (active if shifted either direction beyond buffer ±3SD; no single direction) at 10 µM; AID 493222; membrane potential dye, choline response; active = decrease or increase beyond buffer ±3SD; hit rate 4% among 2,400; shares compounds with CHT block;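 also: parental cells lack the transporter so any hit is non-specific; ratio is peak minus trough fluorescence over baseline after EC90 choline challenge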
# A number is an active result; – = inactive; · = no result shown.
SMILES,T cell HTS,VLA-4 inh,CHT allo act,CHT block,CHT inh conf,HEK293 MPD ctr
Cn1nc(C(F)(F)F)c(-c2ccccc2)c1NC(=O)c1cccnc1,–,–,–,-5.31,31.7%,–
O=c1c2ccccc2[nH]c(=S)n1CCCN1CCN(c2ccccc2)CC1,–,–,–,–,·,·
CCCCN(CCCC)CCNC(=O)c1cn(CC)c2ccc(S(=O)(=O)N3CCc4ccccc4C3)cc2c1=O,–,–,–,-9.17,12.4%,–
CCOC(=O)c1sc(NC(=O)CCN2C(=O)c3cccc([N+](=O)[O-])c3C2=O)c(C(=O)OCC)c1C,–,–,–,-7.4,56%,–
O=C1C=C(c2cc(C(F)(F)F)cc(C(F)(F)F)c2)C[C@@H](c2ccc(Cl)cc2)C1,–,–,·,·,·,·
Cc1ccc(NS(=O)(=O)c2c(C)noc2C)cc1,–,–,–,–,·,·
CC1CC(C)(C)N(C(=O)CN2CCN(C)CC2)c2ccccc21 (centres undefined),–,–,–,–,·,·
COc1ccc2[nH]c3c(=O)n(CCN4CCOCC4)cnc3c2c1,–,–,–,–,·,·
COCCNC(=O)C1CCCN(S(=O)(=O)c2cccc3nsnc23)C1 (centres undefined),–,–,–,–,·,·
CCOC(=O)c1c(C)[nH]c(C(=O)OCC(=O)Nc2ccccc2)c1C,–,–,·,·,·,·
CCCCN(C)CCNC(=O)CN1C(=O)CSc2ccc(S(=O)(=O)N3CCCC3)cc21,–,–,–,-5.7,58%,–
CCN(CC)CCCN(C(=O)c1ccco1)c1nc(-c2ccc(Cl)cc2)cs1,–,–,–,-6.28,37.5%,–
COC(=O)c1cccc(NC(=O)c2ccc(S(=O)(=O)N3CCN(C)CC3)cc2)c1,–,–,–,-5.06,32.6%,–
CCOc1ccc(C(C)NC(=O)c2ccc3c(c2)NC(=O)C(C)S3)cc1OCC (centres undefined),–,–,·,·,·,·
O=C(CCN1Cc2ccccc2C1)c1ccc2c(c1)OCCO2,–,–,–,–,·,·
O=C(NCC1CCCO1)c1cncc(Br)c1 (centres undefined),–,–,–,–,·,·
CC(O)[C@H]1CNC(=O)C(=O)N1CCc1cc(C(F)(F)F)cc(C(F)(F)F)c1 (some centres undefined),–,–,–,–,·,·
Cc1ccc(NC(=S)NNC(=O)c2cccc([N+](=O)[O-])c2)cc1Cl,–,–,–,-5.7,54%,–
CCOC(=O)C1CCCN(C/C(O)=C(\C#N)c2nc(-c3ccc(Cl)cc3)cs2)C1 (centres undefined),–,–,–,-5.66,–,–
N=c1n(Cc2ccc(Cl)cc2)c2ccccc2n1CC(O)COc1ccccc1 (centres undefined),–,–,–,-9.21,45.9%,–
C[N+](C)(C)CCCNC(=O)c1ccc(/C=N/O)nc1,–,–,–,–,·,·
CCn1c(SCc2nc(-c3ccccc3)no2)nnc1-c1ccco1,–,–,–,-5.2,55%,–
CCS(=O)(=O)c1ncc(CO)n1CCc1ccccc1,–,–,–,–,·,·
Cn1cc(C(=O)N2CCc3ccccc3C2)c(=O)c2cc(S(=O)(=O)N3CCOCC3)ccc21,–,–,–,-6.05,–,–
Cc1nc2ccccc2c(N)c1C(=O)/C=C/c1ccccc1,–,–,–,–,·,·
SMILES,T cell HTS,VLA-4 inh,CHT allo act,CHT block,CHT inh conf,HEK293 MPD ctr
CC(Oc1ccc(Cl)cc1Cl)C(=O)NC1=NN(c2ccccc2)C(=O)C1 (centres undefined),–,–,–,-6.3,39%,–
CC(=O)CCc1c(C)[nH]c2ccccc2c1=O,–,–,–,–,·,·
COc1ccc(N(C)S(=O)(=O)c2cccc(C(=O)NC3CCC(C)CC3)c2)cc1 (centres undefined),–,–,–,-6.3,65%,–
CCOc1ccc(-n2c(SCc3ccc(C#N)cc3)nnc2-c2cccnc2)cc1,–,–,–,–,·,·
C[N+](C)(C)CC=O,–,–,–,-6,22.2%,–
CCOC(=O)c1[nH]c(C=O)c(C(=O)OCC)c1C,–,–,–,-5.2,69%,–
CCCc1cc(C(=O)NNC(=S)NC(C)c2ccccc2)cs1 (centres undefined),–,–,–,-6.19,18.0%,–
COC(=O)c1ccc(/C(O)=C(\C#N)c2nc3ccccc3s2)cc1,–,–,–,-6.5,–,–
CC(Oc1ccccc1)C(=O)Nc1nc(-c2ccncc2)cs1 (centres undefined),–,–,·,·,·,·
Cc1ccc(N2C(=N)/C(=C3/Nc4ccccc4S3)C(c3ccccc3)C2=O)cc1 (centres undefined),–,–,–,–,·,·
Cc1cc(C(=O)Cn2ncc(Cl)c(Cl)c2=O)c(C)n1CC(F)(F)F,–,–,–,-5.6,44%,–
COc1ccc(NC(=S)N2CCC(N(C)CC3CCCO3)CC2)cc1Cl (centres undefined),–,–,–,–,·,·
COc1ccc(Cc2nnc(NC(=O)c3ccccc3[N+](=O)[O-])s2)cc1,–,–,–,-7.14,26.4%,–
O=S(=O)(NCc1csc(-c2cccs2)n1)c1ccc(Cl)cc1,–,–,–,-6.6,70%,–
COc1cc(CN2CCCC(C(=O)c3ccc4c5c(cccc35)CC4)C2)cc(OC)c1O (centres undefined),–,–,–,–,·,·
CC(C)Cc1csc(NC(=O)c2ccc(Br)cc2)c1C(=O)O,–,–,–,-10,61%,–
CCOC(=O)c1cnc2c(Cl)cc(Cl)cc2c1NCCOCCO,–,–,–,-10.4,33.8%,–
COc1ccc(N2CC(C(=O)Nc3cccnc3)CC2=O)cc1 (centres undefined),–,–,–,–,·,·
COc1ccc(/C=C2/SC(=S)N(CCC(=O)N3CCN(C)CC3)C2=O)cc1,–,–,–,–,·,·
O=S(=O)(c1c(F)cccc1F)N1CCCC2CCCCC21 (centres undefined),–,–,·,·,·,·
O=C1c2ccccc2-c2cccnc21,–,–,–,-6.8,37%,–
Cc1cccc(N2CCN(S(=O)(=O)c3ccc4c(c3)C(C)(C)C(=O)N4C)CC2)c1C,–,–,–,–,·,·
CCCCC1=CC2=C(c3ccco3)C(=O)C(C)(OC(=O)c3ccc(OC)cc3)C(=O)C2=CN1C1CC1 (centres undefined),–,–,–,–,·,·
Cc1ccccc1OCCSc1nnc(C)n1-c1ccccc1,–,–,–,-5.16,–,–
Cc1ccc(-n2c(SCC(N)=O)nc3c(oc4ccccc43)c2=O)cc1,–,–,–,–,·,·
CC1CCCCC1NC(=O)Cn1nnc(-c2ccc(Cl)cc2)n1 (centres undefined),–,–,–,-6.3,66%,–
Cc1ccc(CN2CCN(/N=C/c3ccc(C)s3)CC2)c(C)c1,–,–,–,–,·,·
COc1cc(/C=C2\SC(=S)N(NC(=O)c3ccncc3)C2=O)ccc1O,–,–,–,-9.83,-0.4%,-8.53
